The nature of data set [1]: Half life in CD1 mouse liver microsomes at 1 uM incubated for 60 mins under shaking condition by LC-MS/MS analysis. The class given is ADME, Microsome. In outline:
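Metabolic stability in mouse liver microsomes with test compound at 1 μM; result expressed as t1/2 (min).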
(In general: Microsomes from liver hold many membrane-bound enzymes, among them those of drug oxidation.)

Data set [2] addresses T1, PI3-kinase p110-alpha/p85-alpha (Homo sapiens) (UniProt P27986+P42336). The data set can be described thus: Inhibition of human PI3K p110alpha/p85alpha at 10 uM using PIP2 as substrate incubated for 10 mins followed by ATP addition and measured after 30 mins in presence of 10 uM ATP by HTRF assay. The class given is protein-complex assay.
A short description of data set [3]: Kinetic aqueous solubility of compound in 2% DMSO/Phosphate buffer saline incubated for 90 mins under shaking condition by. The conditions noted are these: 2% DMSO/phosphate buffered saline, read-out: Kinetic_solubility. The data set is classed as physicochemical. In a few lines:
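Maximum kinetic aqueous solubility measured in 2% DMSO/phosphate-buffered saline, pH 7.4.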

Data set [4] has as its target T2, Serine/threonine-protein kinase mTOR (Homo sapiens, UniProt P42345). The experiment in a line: Inhibition of human mTOR at 10 uM using 4EBP1 as substrate after 120 mins by [gamma-33P]-ATP assay. In outline:
(§1)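 Single-point kinase screen by HotSpot radioisotope filter binding assay; compound at 10 μM with 10 μM ATP, reported as percent inhibition of PI3Kα and mTOR.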

For data set [5], the target named is T1, PI3-kinase p110-alpha/p85-alpha (Homo sapiens). The data set can be described thus: Inhibition of human PI3K p110alpha/p85alpha at 10 uM using PIP2 as substrate incubated for 10 mins followed by ATP addition and measured after 30 mins in presence of 10 uM ATP by HTRF assay relative to control. The class given is protein-complex assay.
For data set [6], the target named is T2, Serine/threonine-protein kinase mTOR. The experiment in a line: Inhibition of human mTOR at 10 uM using 4EBP1 as substrate after 120 mins by [gamma-33P]-ATP assay relative to control. In outline: as §1
The subject of the next data set is MDA-MB-231. The data set can be described thus: Antiproliferative activity against human MDA-MB-231 cells assessed as cell viability at 10 uM after 48 hrs by celltiter-glo 2D luminescent assay relative to control. The data set is classed as functional. Particulars: read-out: Activity. In a few lines:
(§2)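 2D CellTiter-Glo luminescent viability screen, single 10 μM compound concentration, in MDA-MB-468, MDA-MB-231 and MCF7 breast cancer cells and in normal human dermal fibroblasts; output reported as percent of viable cells.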
In general terms: ATP-based viability assays read luminescence as a measure of living cells.

A further data set has as its system MDA-MB-468. The data set can be described thus: Antiproliferative activity against human MDA-MB-468 cells assessed as cell viability at 10 uM after 48 hrs by celltiter-glo 2D luminescent assay relative to control. The class given is functional. Particulars: read-out: Activity. In a few lines:
as §2

The target of data set [7] is T2, Serine/threonine-protein kinase mTOR. The experiment in a line: Inhibition of mTOR in human MCF7 cells assessed as reduction in phosphorylated P70S6K level after 4 hrs by Western blot analysis. The data set is classed as cell-based. Particulars: dose nM 62.5-125, time 4.0 hrs. In outline:
(§3)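 MCF7 cells treated for 4 h at 62.5 and 125 nM; lysates probed by Western blot for phospho-AKT(473), phospho-4EBP and phospho-P70S6.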
For orientation: A western blot detects proteins with antibodies after separation by electrophoresis.

The subject of data set [8] is MCF7. The experiment in a line: Antiproliferative activity against human MCF7 cells assessed as reduction in cell viability after 48 hrs by celltiter-glo 3D luminescent assay. The data set is classed as functional, cell-based. Particulars: MCF7, 48 h. In a few lines:
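MCF7 cells grown in 3D culture, viability read by CellTiter-Glo 3D luminescence; dose–response curves run up to 15 μM to derive IC50.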

Data set [9] addresses PI3-kinase p110-alpha/p85-alpha (Homo sapiens, UniProt P42336). The experiment in a line: Inhibition of human PI3K p110alpha/p85alpha using PIP2 as substrate incubated for 10 mins followed by ATP addition and measured after 30 mins in presence of 10 uM ATP by HTRF assay. The class given is protein-complex assay.
A short description of data set [10]: Cytotoxicity against human primary fibroblasts assessed as cell viability at 10 uM after 48 hrs by celltiter-glo 2D luminescent assay relative to control. The class given is cell-based, Fibroblast. Particulars: read-out: Activity. In a few lines: as §2
Data set [11] concerns the target T2, Serine/threonine-protein kinase mTOR. The experiment in a line: Inhibition of mTOR in human MCF7 cells assessed as reduction in phosphorylated 4EBP level after 4 hrs by Western blot analysis. Particulars: dose nM 62.5-125, time 4.0 hrs. The class given is cell-based. In outline: as §3
For data set [12], the system named is MCF7. The experiment in a line: Inhibition of PI3K in human MCF7 cells assessed as reduction in AKT phosphorylation at 473 residue after 4 hrs by Western blot analysis. The class given is cell-based. Particulars: dose nM 62.5-125, time 4.0 hrs. In outline: as §3
For data set [13], the system named is MCF7. The data set can be described thus: Antiproliferative activity against human MCF7 cells assessed as cell viability at 10 uM after 48 hrs by celltiter-glo 2D luminescent assay relative to control. The data set is classed as functional. Particulars: read-out: Activity. In a few lines: as §2
In data set [14] the target is T2, Serine/threonine-protein kinase mTOR. The experiment in a line: Inhibition of human mTOR using 4EBP1 as substrate after 120 mins by [gamma-33P]-ATP assay.

≈ marks a conversion by molar mass, not a printed value. Calls of active or inactive are those of the source.

PI3-kinase p110-alpha/p85-alpha, sequence (P27986 whole entry): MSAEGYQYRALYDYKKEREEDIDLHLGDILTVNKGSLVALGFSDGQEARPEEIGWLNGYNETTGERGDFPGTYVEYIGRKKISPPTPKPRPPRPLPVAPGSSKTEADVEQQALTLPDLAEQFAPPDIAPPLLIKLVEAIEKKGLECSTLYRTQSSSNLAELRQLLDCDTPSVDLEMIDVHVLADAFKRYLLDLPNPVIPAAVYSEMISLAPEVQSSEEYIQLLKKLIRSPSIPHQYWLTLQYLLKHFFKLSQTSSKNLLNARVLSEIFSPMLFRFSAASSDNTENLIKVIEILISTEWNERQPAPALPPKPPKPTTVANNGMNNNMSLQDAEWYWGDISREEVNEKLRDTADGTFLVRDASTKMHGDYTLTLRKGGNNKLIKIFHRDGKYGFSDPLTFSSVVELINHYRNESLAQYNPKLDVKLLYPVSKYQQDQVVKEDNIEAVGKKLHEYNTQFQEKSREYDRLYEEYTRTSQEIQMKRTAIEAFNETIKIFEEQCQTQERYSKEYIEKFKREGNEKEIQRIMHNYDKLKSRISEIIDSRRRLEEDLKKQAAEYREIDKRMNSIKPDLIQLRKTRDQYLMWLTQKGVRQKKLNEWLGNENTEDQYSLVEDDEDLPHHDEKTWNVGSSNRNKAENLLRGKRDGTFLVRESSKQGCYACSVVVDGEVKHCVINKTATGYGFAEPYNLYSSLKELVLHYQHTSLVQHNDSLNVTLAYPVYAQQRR
PI3-kinase p110-alpha/p85-alpha, sequence (P42336 whole entry): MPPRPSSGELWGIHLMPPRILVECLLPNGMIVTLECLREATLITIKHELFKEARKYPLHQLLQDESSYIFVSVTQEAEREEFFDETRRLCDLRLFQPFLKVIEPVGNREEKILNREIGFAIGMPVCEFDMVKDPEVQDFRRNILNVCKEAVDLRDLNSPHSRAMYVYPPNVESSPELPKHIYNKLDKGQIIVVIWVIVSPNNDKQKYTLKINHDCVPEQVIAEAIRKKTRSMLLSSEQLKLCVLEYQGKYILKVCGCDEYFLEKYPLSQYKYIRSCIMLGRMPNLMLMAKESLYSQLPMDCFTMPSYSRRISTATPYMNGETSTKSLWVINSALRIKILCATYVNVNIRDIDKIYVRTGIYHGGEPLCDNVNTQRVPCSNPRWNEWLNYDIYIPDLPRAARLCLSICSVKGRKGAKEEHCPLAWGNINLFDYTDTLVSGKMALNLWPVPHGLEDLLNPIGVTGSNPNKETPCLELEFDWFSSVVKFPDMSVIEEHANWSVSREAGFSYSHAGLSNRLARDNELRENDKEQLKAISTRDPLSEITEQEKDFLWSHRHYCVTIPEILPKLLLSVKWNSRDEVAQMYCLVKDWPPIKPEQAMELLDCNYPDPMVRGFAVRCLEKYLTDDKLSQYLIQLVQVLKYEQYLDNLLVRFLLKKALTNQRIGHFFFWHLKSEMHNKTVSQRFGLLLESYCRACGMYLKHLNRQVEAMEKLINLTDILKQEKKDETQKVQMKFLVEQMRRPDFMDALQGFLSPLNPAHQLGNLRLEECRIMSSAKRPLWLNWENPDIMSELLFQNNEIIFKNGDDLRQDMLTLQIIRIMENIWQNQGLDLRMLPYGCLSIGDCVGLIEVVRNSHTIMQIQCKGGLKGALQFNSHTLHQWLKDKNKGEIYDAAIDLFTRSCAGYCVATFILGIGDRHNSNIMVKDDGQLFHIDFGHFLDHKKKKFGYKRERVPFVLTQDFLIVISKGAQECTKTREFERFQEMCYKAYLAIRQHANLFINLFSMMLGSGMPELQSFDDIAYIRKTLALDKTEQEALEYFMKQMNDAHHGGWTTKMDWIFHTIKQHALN

Broadly, the half-life is the time needed for the level to fall by half in the phase considered. Lower therefore signals rapid decline. Broadly, the inhibition is how much of the control response was suppressed. As to `O=C(Nc1ccc(-c2nc(N3CCOCC3)c3ccccc3n2)cc1)Nc1ccc(S(=O)(=O)Nc2ccccn2)cc1`, the half-life at 1 µM in data set [1] is 37.8 min. The inhibition entry in data set [2] and in data set [4] was “Active” each time. Further, the solubility kinetic at 1.5 h in [3] was less than 2 µM. The inhibition in [5] turned out to be 84%.
As to `O=C(Nc1ccc(-c2nc(N3CCOCC3)c3ccccc3n2)cc1)Nc1ccc(S(=O)(=O)Nc2ccc(F)cc2)cc1`, the half-life at 1 µM in data set [1] is more than 60 min. Also, the inhibition entry in data set [2] and in data set [4] was “Active” each time. The inhibition was 60% in [6] and 54% in data set [5]. Besides, the solubility kinetic at 1.5 h in [3] is less than 2 µM.
Turning to `CCC(=O)c1ccc(NC(=O)Nc2ccc(-c3nc(N4CCOCC4)c4ccccc4n3)cc2)cc1`, the half-life at 1 µM in [1] is more than 60 min. Also, the inhibition entry in data set [2] and in data set [4] was “Active” in each case. The inhibition in data set [6] is 73%; in data set [5] it was 77%. The solubility kinetic at 1.5 h in [3] is 4 µM (≈ 1.93 µg/mL).
As usually defined, the IC50 is the concentration at which inhibition is half-maximal. Consider `CC(=O)Nc1ccc(NC(=O)Nc2ccc(-c3nc(N4CCOCC4)c4ccccc4n3)cc2)cc1`, for which the half-life at 1 µM in data set [1] was more than 60 min. Moreover, the viability at 10 µM is 69% in the data set on MDA-MB-231, 50% in the data set with MDA-MB-468 and 29% in the data set with MCF7 [13]. Further, the inhibition entry in [2] and in [4] was “Active” in each case. Further, the inhibition entry (in data set [7]; in data set [11]; with MCF7 [12]) was “Dose-dependent effect” throughout. The IC50 in the data set on MCF7 [8] came out at 200 nM; in data set [9] it was 0.0007 µM. Further, the solubility kinetic at 1.5 h in data set [3] was less than 2 µM. The viability at 48 h, 10 µM in data set [10] came to 71%.
With `O=C(Nc1ccc(-c2nc(N3CCOCC3)c3ccccc3n2)cc1)Nc1ccc(S(=O)(=O)Nc2ccccc2)cc1`, in data set [1], the half-life at 1 µM stood at 23.5 min. The inhibition result in data set [2] and in [4] was “Active” in each case. Also, the inhibition came out at 75% in data set [6] and 63% in data set [5]. The solubility kinetic at 1.5 h in [3] is less than 2 µM.
For the compound `O=C(Nc1ccc(-c2nc(N3CCOCC3)c3ccccc3n2)cc1)Nc1ccc(S(=O)(=O)Nc2ncccn2)cc1`, the half-life at 1 µM in data set [1] was more than 60 min. The inhibition result in data set [2] and in [4] was “Active” in each case. The solubility kinetic at 1.5 h in data set [3] turned out to be 13.6 µM (≈ 7.92 µg/mL). For the same compound, in [5], the inhibition is 83%.
As for `O=S(=O)(Nc1nccs1)c1ccc(Nc2nc(N3CCOCC3)c3ccccc3n2)cc1`, in [1], the half-life at 1 µM stood at 52 min. For the same compound, the inhibition result in data set [2] and in [4] was “Active” each time. For the same compound, in [3], the solubility kinetic at 1.5 h stood at 42.6 µM (≈ 20 µg/mL). Further, the figures for the IC50 in data set [9] and in data set [14] were 6.9 µM and 11.4 µM, respectively.
`CCOC(=O)c1ccc(NC(=O)Nc2ccc(-c3nc(N4CCOCC4)c4ccccc4n3)cc2)cc1` came in with a half-life at 1 µM in data set [1] of 30.5 min. In addition, the inhibition result in data set [2] and in data set [4] was “Active” each time. Further, the inhibition in data set [6] is 81%; in data set [5] it was 73%. Moreover, the solubility kinetic at 1.5 h in [3] is less than 2 µM.
In turn, `O=C(Nc1ccc(-c2nc(N3CCOCC3)c3ccccc3n2)cc1)Nc1ccc(S(=O)(=O)Nc2ccc(F)cc2F)cc1` registered a half-life at 1 µM in [1] of more than 60 min. For the same compound, the inhibition result in data set [2] and in data set [4] was “Active” in each case. In addition, the inhibition in data set [6] was determined as 70%; in data set [5] it was 56%. Moreover, the solubility kinetic at 1.5 h in [3] turned out to be 4.3 µM (≈ 2.65 µg/mL).

Source of the values: ChEMBL document CHEMBL4725466, “Discovery and SAR of Novel Disubstituted Quinazolines as Dual PI3Kalpha/mTOR Inhibitors Targeting Breast Cancer” (ACS Med Chem Lett, 2020).
